One test deals with HCT-8. Kind of test: Cytotoxicity against human HCT8 cells after 96 hrs by MTT assay. The format is functional, cell-based. The following applies: HCT-8, 96 h. The gist of the method: (§1)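 Tested on a human tumour panel of A2780 (ovary), HCT-8 (colon), Bel-7402 (hepatoma), BGC-823 (stomach) and A549 (lung) lines. Camptothecin was the positive control.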
In general terms: Tetrazolium assays rely on reduction of a dye to a coloured formazan, in cell work by metabolically active cells.

In the next test the test system is A549. Kind of test: Cytotoxicity against human A549 cells after 96 hrs by MTT assay. The format is functional, cell-based. The following applies: A549, 96 h. The gist of the method: as §1
Test [1] concerns Peritoneal macrophage cell. The test is described as follows: (§2) Antiinflammatory activity in C57BL6J mouse peritoneal macrophages assessed as inhibition of LPS-stimulated TNFalpha secretion at 10 uM after 24 hrs by MTT assay. The format is functional, cell-based.
For another test, the system named is A2780. The test is described as follows: Cytotoxicity against human A2780 cells after 96 hrs by MTT assay. The format is functional, cell-based. Particulars: A2780, 96 h. The gist of the method:
as §1

A short description of test [2]: Cytotoxicity against human […] cells after 96 hrs by MTT assay. The format is functional, cell-based. In a few lines: as §1
The test system of another test is Bel-7402. The test is described as follows: Cytotoxicity against human Bel7402 cells after 96 hrs by MTT assay. The test is classed as functional, cell-based. The following applies: Bel-7402, 96 h. The gist of the method: as §1
For test [3], the target named is T1, Tyrosine-protein phosphatase non-receptor type 1 (Homo sapiens, UniProt P18031).
T1 sequence (P18031 whole entry): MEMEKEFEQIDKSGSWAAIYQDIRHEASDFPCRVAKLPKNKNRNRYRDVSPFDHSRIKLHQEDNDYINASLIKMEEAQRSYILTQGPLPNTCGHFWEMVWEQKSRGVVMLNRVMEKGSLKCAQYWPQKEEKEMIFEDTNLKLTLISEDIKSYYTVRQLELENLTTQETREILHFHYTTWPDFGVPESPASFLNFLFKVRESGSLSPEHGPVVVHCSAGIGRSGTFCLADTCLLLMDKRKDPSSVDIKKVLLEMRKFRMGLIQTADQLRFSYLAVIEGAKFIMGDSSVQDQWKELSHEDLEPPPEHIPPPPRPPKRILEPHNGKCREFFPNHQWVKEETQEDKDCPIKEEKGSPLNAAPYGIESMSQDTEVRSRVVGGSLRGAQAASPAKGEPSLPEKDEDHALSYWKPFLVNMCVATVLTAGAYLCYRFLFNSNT
The test is described as follows: Inhibition of GST-tagged human recombinant PTP1B assessed as dephosphorylation of para-nitrophenyl phosphate after 10 mins by spectrophotometric analysis.

The nature of test [4]: as §2. The format is functional, cell-based. The following applies: Peritoneal macrophage cell.

The source made the active and inactive calls. No cut-off for these calls is given here.

As usually defined, the IC50 is the concentration at which inhibition is half-maximal. Turning to `CC(=O)[C@H]1[C@H](O)C[C@@]2(C)[C@@H]3CC=C4[C@@H](C=C(O[C@@H]5O[C@H](CO)[C@@H](O)[C@H](O)[C@H]5O)C(=O)C4(C)C)[C@]3(C)C(=O)C[C@]12C` [KHEKADAENGOSIDE K], the IC50 (with HCT-8; with A549; in the test with A2780; in test [2]; in the test with Bel-7402) was > 10 µM throughout. Moreover, the result in test [1] was inactive.
On to `CC1(C)C(=O)C(O[C@@H]2O[C@H](CO)[C@@H](O)[C@H](O)[C@H]2O)=C[C@@H]2C1=CC[C@@H]1[C@@]2(C)C(=O)C[C@]2(C)[C@@H]3[C@@H](C[C@@]12C)O[C@H](C(C)(C)O)CC(=O)[C@]3(C)O`, for which the IC50 in test [3] is 2.81 µM; in the test on HCT-8, > 10 µM; in the test with A549 it was > 10 µM; in the test on A2780, > 10 µM; in test [2], > 10 µM; in the test on Bel-7402, > 10 µM. Further, in test [1], the outcome was inactive.
For the molecule `CC1(C)C(=O)C(O[C@@H]2O[C@H](CO)[C@@H](O)[C@H](O)[C@H]2O)=C[C@@H]2C1=CC[C@@H]1[C@@]2(C)C(=O)C[C@]2(C)[C@@H]([C@@](C)(O)C(=O)C[C@@H](O)C(C)(C)O)[C@H](O)C[C@@]12C`, the IC50 (with HCT-8; with A549; in the test on A2780; in test [2]; in the test with Bel-7402) was > 10 µM throughout. For the same molecule, the outcome in test [1] was inactive.
Turning to `CC(=O)C1=CC[C@@]2(C)[C@@H]3CC=C4[C@@H](C=C(O[C@@H]5O[C@H](CO)[C@@H](O)[C@H](O)[C@H]5O)C(=O)C4(C)C)[C@]3(C)C(=O)C[C@]12C`, the IC50 (in the test with HCT-8; with A549; in the test on A2780; in test [2]; in the test on Bel-7402) was > 10 µM in each case. Besides, the result in test [1] was inactive.
On to `CC[C@@]1(O)C(=O)OCc2c1cc1n(c2=O)Cc2cc3ccccc3nc2-1` [CAMPTOTHECIN], for which the IC50 (in the test on HCT-8; with A549; in the test on A2780; in test [2]; in the test on Bel-7402) was 0.26 µM throughout.
Consider `CO[C@@H](CC(=O)[C@](C)(O)[C@H]1[C@H](O)C[C@@]2(C)[C@@H]3CC=C4[C@@H](C=C(O)C(=O)C4(C)C)[C@]3(C)C(=O)C[C@]12C)C(C)(C)O`, for which the half-inhibitory concentration (IC50) (in the test on HCT-8; in the test with A549; in test [4]; in the test on A2780; in test [2]; with Bel-7402) was > 10 µM throughout.
`CC(=O)OC(C)(C)/C=C/C(=O)[C@](C)(O)[C@H]1[C@H](O)C[C@@]2(C)[C@@H]3CC=C4[C@@H](C=C(O[C@@H]5O[C@H](CO)[C@@H](O)[C@H](O)[C@H]5O)C(=O)C4(C)C)[C@]3(C)C(=O)C[C@]12C`: the IC50 in the test with HCT-8 is > 10 µM; in the test on A549, 3.2 µM; in the test on A2780, > 10 µM; in test [2], 4.98 µM; with Bel-7402, > 10 µM. In test [1], the result was inactive.
Turning to `CC1(C)C(=O)C(O[C@@H]2O[C@H](CO)[C@@H](O)[C@H](O)[C@H]2O)=C[C@@H]2C1=CC[C@@H]1[C@@]2(C)C(=O)C[C@]2(C)[C@@H]([C@@]3(C)OC=CC3=O)[C@H](O)C[C@@]12C`, the IC50 (in the test with HCT-8; with A549; with A2780; in test [2]; with Bel-7402) was > 10 µM each time. Moreover, the result in test [1] was inactive.
`CC1(C)C(=O)C(O[C@@H]2O[C@H](CO)[C@@H](O)[C@H](O)[C@H]2O)=C[C@@H]2C1=CC[C@@H]1[C@@]2(C)C(=O)C[C@]2(C)[C@@H]([C@@](C)(O)C(=O)C[C@H]3NC(=O)OC3(C)C)[C@H](O)C[C@@]12C`: the IC50 in test [3] was 4.26 µM; with HCT-8 it was > 10 µM; with A549, > 10 µM; with A2780, > 10 µM; in test [2], > 10 µM; with Bel-7402, > 10 µM. For the same molecule, the result in test [1] was inactive.
In the case of `CC1(C)C(=O)C(O[C@@H]2O[C@H](CO)[C@@H](O)[C@H](O)[C@H]2O)=C[C@@H]2C1=CC[C@@H]1[C@@]2(C)C(=O)C[C@]2(C)[C@@H]([C@@](C)(O)C(=O)C[C@H](O)C(C)(C)O)[C@H](O)C[C@@]12C`, the IC50 (in the test on HCT-8; in the test on A549; in the test on A2780; in test [2]; in the test on Bel-7402) was > 10 µM in each case. Also, the outcome in test [1] was inactive.
In the case of `CO[C@@H](CC(=O)[C@](C)(O)[C@H]1[C@H](O)C[C@@]2(C)[C@@H]3CC=C4[C@@H](C=C(O[C@@H]5O[C@H](CO)[C@@H](O)[C@H](O)[C@H]5O)C(=O)C4(C)C)[C@]3(C)C(=O)C[C@]12C)C(C)(C)O`, the IC50 (in the test on HCT-8; with A549; with A2780; in test [2]; with Bel-7402) was > 10 µM each time. The result in test [1] was inactive.
On to `CC1(C)C(=O)C(O)=C[C@@H]2C1=CC[C@@H]1[C@@]2(C)C(=O)C[C@]2(C)[C@@H]([C@@](C)(O)C(=O)C[C@H](O)C(C)(C)O)[C@H](O)C[C@@]12C`, for which the IC50 (with HCT-8; in the test on A549; in test [4]; in the test on A2780; in test [2]; in the test on Bel-7402) was > 10 µM throughout.
As for `CC1(C)C[C@]2(O)O[C@@H]3C[C@@]4(C)[C@@H]5CC=C6[C@@H](C=C(O[C@@H]7O[C@H](CO)[C@@H](O)[C@H](O)[C@H]7O)C(=O)C6(C)C)[C@]5(C)C(=O)C[C@]4(C)[C@H]3[C@@](C)(O)[C@]2(O)O1`, the IC50 in test [3] was 8.63 µM; in the test with HCT-8, > 10 µM; in the test on A549, > 10 µM; with A2780, > 10 µM; in test [2], > 10 µM; in the test on Bel-7402 it was > 10 µM. In addition, the outcome in test [1] was inactive.
On to `CC1(C)C(=O)C(O)=C[C@@H]2C1=CC[C@@H]1[C@@]2(C)C(=O)C[C@]2(C)[C@@H]([C@@](C)(O)C(=O)C[C@@H](O)C(C)(C)O)[C@H](O)C[C@@]12C`, for which the IC50 (in the test on HCT-8; in the test with A549; with A2780; in test [2]; in the test on Bel-7402) was > 10 µM throughout. The result in test [1] was inactive.
In the case of `C[C@H]1[C@H]2[C@@H](C[C@@]3(C)[C@@H]4CC=C5[C@@H](C=C(O[C@@H]6O[C@H](CO)[C@@H](O)[C@H](O)[C@H]6O)C(=O)C5(C)C)[C@]4(C)C(=O)C[C@]23C)O[C@@]2(O)CC(C)(C)O[C@@]12O`, the IC50 (in the test on HCT-8; in the test on A549; with A2780; in test [2]; in the test on Bel-7402) was > 10 µM each time. Besides, the outcome in test [1] was inactive.
Turning to `CC(C)(O)/C=C/C(=O)[C@](C)(O)[C@H]1[C@H](O)C[C@@]2(C)[C@@H]3CC=C4[C@@H](C=C(O[C@@H]5O[C@H](CO)[C@@H](O)[C@H](O)[C@H]5O)C(=O)C4(C)C)[C@]3(C)C(=O)C[C@]12C`, the IC50 (in the test on HCT-8; with A549; in the test with A2780; in test [2]; in the test with Bel-7402) was > 10 µM throughout. Also, in test [1], the result was inactive.

Values taken from ChEMBL document CHEMBL1921699, “Cucurbitane glucosides from the root of Machilus yaoshansis” (J Nat Prod, 2011).
